Experimental data: the RNAGym collection of RNA variant scans (doi:10.1002/anie.201605470)

B1: Osa-1-4 twister ribozyme (parent)
chain: CCGCCUAACACUGCCAAUGCCGGUCCCAAGCCCGGAUAAAAGUGGAGGGGGCGG

Variants of: B1
Test: self-cleavage, relative activity (ratio to wild type); higher = more cleavage; co-transcriptional
Outline: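 Relative activity is the fraction cleaved divided by that of the wild-type ribozyme. The library came from a DNA template for a 54-nucleotide Oryza sativa twister ribozyme, doped at the 48 positions downstream of the cleavage site with 97 % wild-type base and 1 % of each other base. After 2 h of in vitro transcription at 37 °C with co-transcriptional self-cleavage, the RNA was reverse-transcribed with a template-switching oligonucleotide, amplified by PCR and deep-sequenced, and reads with or without upstream sequence gave the cleavage status.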

Compared with CCGCCUGACACUGCCAAUGCCGGUCCCAAGCCCGGAUAAAAGUGGAGGGCGCGG [A7G G50C], CCGCCUGACACUGCCAAUGCCGGUCCCAAGCCCGGAUAAAAGUGGAGGGAGCGG [A7G G50A] is higher in self-cleavage: 0.16 for the first, 0.17 for the second.

Going from CCGCCUGACACUGCCAAUGCCGGUCCCAAGCCCGGAUAAAAGUGGAGGGUGCGG [A7G G50U] to CCGCCUGACACUGCCAAUGCCGGUCCCAAGCCCUGAUAAAAGUGGAGGGGGCGG [A7G G34U], the self-cleavage falls from 0.16 to 0.12.

First: CCGCCUGACACUGCCAAUGCCGGUCCCAAGCCCAGAUAAAAGUGGAGGGGGCGG [A7G G34A]
Second: CCGCCUGACACUGCCAAUGCCGGUCCCAAGCCCCGAUAAAAGUGGAGGGGGCGG [A7G G34C]
The self-cleavage of the first is higher: 0.21 for the first, 0.14 for the second.

Going from CCGCCUGACACUGCCAAUGCCGUUCCCAAGCCCGGAUAAAAGUGGAGGGGGCGG [A7G G23U] to CCGCCUGACACUGCCAAUGCCGCUCCCAAGCCCGGAUAAAAGUGGAGGGGGCGG [A7G G23C], the self-cleavage rises from 0.04 to 0.06.

First: CCGCCUGACACUGCCAAUGCCGAUCCCAAGCCCGGAUAAAAGUGGAGGGGGCGG [A7G G23A]
Second: CCGCCUGACACUGCCAAUGCCGGUCCCAAGCCAGGAUAAAAGUGGAGGGGGCGG [A7G C33A]
The self-cleavage of the first is higher: 0.14 for the first, 0.07 for the second.

First: CCGCCUGACACUGCCAAUGCCGGUCCCAAGCCGGGAUAAAAGUGGAGGGGGCGG [A7G C33G]
Second: CCGCCUGACACUGCCAAUGCCGGUCCCAAGCCUGGAUAAAAGUGGAGGGGGCGG [A7G C33U]
The self-cleavage of the first is lower: 0.03 for the first, 0.13 for the second.

Compared with CCGCCUGACACUGCCAAUGCCGGUCCCAAGCCCGUAUAAAAGUGGAGGGGGCGG [A7G G35U], CCGCCUGACACUGCCAAUGCCGGUCCCAAGCCCGAAUAAAAGUGGAGGGGGCGG [A7G G35A] is higher in self-cleavage: 0.2 for the first, 0.31 for the second.

CCGCCUGACACUGCCAAUGCCGGUCCCAAGCCCGCAUAAAAGUGGAGGGGGCGG [A7G G35C] and CCGCCUGACACUGCCAAUGCCUGUCCCAAGCCCGGAUAAAAGUGGAGGGGGCGG [A7G G22U] are the same in self-cleavage: 0.1 for the first, 0.1 for the second.

Going from CCGCCUGACACUGCCAAUGCCAGUCCCAAGCCCGGAUAAAAGUGGAGGGGGCGG [A7G G22A] to CCGCCUGACACUGCCAAUGCCCGUCCCAAGCCCGGAUAAAAGUGGAGGGGGCGG [A7G G22C], the self-cleavage falls from 0.18 to 0.08.

Going from CCGCCUGACACUGCCAAUCCCGGUCCCAAGCCCGGAUAAAAGUGGAGGGGGCGG [A7G G19C] to CCGCCUGACACUGCCAAUACCGGUCCCAAGCCCGGAUAAAAGUGGAGGGGGCGG [A7G G19A], the self-cleavage rises from 0.06 to 0.15.

Compared with CCGCCUGACACUGCCAAUUCCGGUCCCAAGCCCGGAUAAAAGUGGAGGGGGCGG [A7G G19U], CCGCCUGACACUGCCAAUGCCGGUCCCAAGCCCGGAUAAAAGUGGAGGGGACGG [A7G G51A] is higher in self-cleavage: 0.07 for the first, 0.12 for the second.

Compared with CCGCCUGACACUGCCAAUGCCGGUCCCAAGCCCGGAUAAAAGUGGAGGAGGCGG [A7G G49A], CCGCCUGACACUGCCAAUGCCGGUCCCAAGCCCGGAUAAAAGUGGAGGCGGCGG [A7G G49C] is lower in self-cleavage: 0.07 for the first, 0.05 for the second.

CCGCCUGACACUGCCAAUGCCGGUCCCAAGCCCGGAUAAAAGUGGAGGUGGCGG [A7G G49U] and CCGCCUGACACUGCCAAUGCCGGUCCCAAGCCCGGAUAAAAGUGUAGGGGGCGG [A7G G45U] are the same in self-cleavage: 0.05 for the first, 0.05 for the second.

Compared with CCGCCUGACACUGCCAAUGCCGGUCCCAAGCCCGGAUAAAAGUGAAGGGGGCGG [A7G G45A], CCGCCUGACACUGCCAAUGCCGGUCCCAAGCCCGGAUAAAAGUGCAGGGGGCGG [A7G G45C] is lower in self-cleavage: 0.08 for the first, 0.04 for the second.

First: CCGCCUGACACUGCCAAUGCCGGUCCCAAGCCCGGAUAAAAGUGGAUGGGGCGG [A7G G47U]
Second: CCGCCUGACACUGCCAAUGCCGGUCCCAAGCCCGGAUAAAAGUGGACGGGGCGG [A7G G47C]
The self-cleavage of the first is higher: 0.07 for the first, 0.05 for the second.

Going from CCGCCUGACACUGCCAAUGCCGGUCCCAAGCCCGGAUAAAAGUGGAAGGGGCGG [A7G G47A] to CCGCCUGACACUACCAAUGCCGGUCCCAAGCCCGGAUAAAAGUGGAGGGGGCGG [A7G G13A], the self-cleavage falls from 0.08 to 0.06.

Compared with CCGCCUGACACUUCCAAUGCCGGUCCCAAGCCCGGAUAAAAGUGGAGGGGGCGG [A7G G13U], CCGCCUGACACUCCCAAUGCCGGUCCCAAGCCCGGAUAAAAGUGGAGGGGGCGG [A7G G13C] is higher in self-cleavage: 0.02 for the first, 0.03 for the second.

Compared with CCGCCUGACACUGCCAAUGCCGGUCCCAAGCCCGGAUAAAAGUGGAGGGGGAGG [A7G C52A], CCGCCUGACACUGCCAAUGCCGGUCCCAAGCCCGGAUAAAAGUGGAGGGGGUGG [A7G C52U] is higher in self-cleavage: 0.29 for the first, 0.55 for the second.

Going from CCGCCUGACACUGCCAAUGCCGGUCCCAAGCCCGGAUAAAAGUGGAGGGGGGGG [A7G C52G] to CCGCCUGACACUGCCAAUGCCGGUCCCAAGCCCGGAUAAAAGUCGAGGGGGCGG [A7G G44C], the self-cleavage falls from 0.32 to 0.21.

First: CCGCCUGACACUGCCAAUGCCGGUCCCAAGCCCGGAUAAAAGUUGAGGGGGCGG [A7G G44U]
Second: CCGCCUGACACUGCCAAUGCCGGUCCCAAGCCCGGAUAAAAGUAGAGGGGGCGG [A7G G44A]
The self-cleavage of the first is higher: 0.15 for the first, 0.13 for the second.

First: CCGCCUGACACUGCCAAUGCCGGUCCCAAGCCCGGAUAAAAGUGGAGAGGGCGG [A7G G48A]
Second: CCGCCUGACACUGCCAAUGCCGGUCCCAAGCCCGGAUAAAAGUGGAGCGGGCGG [A7G G48C]
The self-cleavage of the first is higher: 0.06 for the first, 0.05 for the second.

Compared with CCGCCUGACACUGCCAAUGCCGGUCCCAAGCCCGGAUAAAAGUGGAGUGGGCGG [A7G G48U], CCGCCUGACACUGCCAAUGCCGGUCCCAAGCCCGGAUAAAACUGGAGGGGGCGG [A7G G42C] is higher in self-cleavage: 0.05 for the first, 0.08 for the second.

Going from CCGCCUGACACUGCCAAUGCCGGUCCCAAGCCCGGAUAAAAUUGGAGGGGGCGG [A7G G42U] to CCGCCUGACACUGCCAAUGCCGGUCCCAAGCCCGGAUAAAAAUGGAGGGGGCGG [A7G G42A], the self-cleavage rises from 0.05 to 0.13.

First: CCGCCUGACACUGCCAAUGCCGGUCCCAACCCCGGAUAAAAGUGGAGGGGGCGG [A7G G30C]
Second: CCGCCUGACACUGCCAAUGCCGGUCCCAAACCCGGAUAAAAGUGGAGGGGGCGG [A7G G30A]
The self-cleavage of the first is lower: 0.03 for the first, 0.04 for the second.

Variant CCGCCUGACACUGCCAAUGCCGGUCCCAAUCCCGGAUAAAAGUGGAGGGGGCGG [A7G G30U] has a self-cleavage of 0.05.
